According to ChEMBL document CHEMBL3792364, “Identification and biological activity of 6-alkyl-substituted 3-methyl-pyridine-2-carbonyl amino dimethyl-benzoic acid EP4 antagonists” (Bioorg Med Chem Lett, 2016):
Values after ≈ are worked out from the molar mass of the structure shown. Active and inactive are the calls of the source. The calls are words filed in the database; no cut-off is given here.

Columns and labels:
[1] = biological target: Prostaglandin E2 receptor EP4 subtype (Homo sapiens, UniProt P35408); assay: Antagonist activity against human EP4 expressed in HEK293 cells assessed as inhibition of PGE2-stimulated production of cAMP incubated for 20 mins by HTRF assay; type: functional, cell-based
Prostaglandin E2 receptor EP4 subtype, sequence (P35408 whole entry): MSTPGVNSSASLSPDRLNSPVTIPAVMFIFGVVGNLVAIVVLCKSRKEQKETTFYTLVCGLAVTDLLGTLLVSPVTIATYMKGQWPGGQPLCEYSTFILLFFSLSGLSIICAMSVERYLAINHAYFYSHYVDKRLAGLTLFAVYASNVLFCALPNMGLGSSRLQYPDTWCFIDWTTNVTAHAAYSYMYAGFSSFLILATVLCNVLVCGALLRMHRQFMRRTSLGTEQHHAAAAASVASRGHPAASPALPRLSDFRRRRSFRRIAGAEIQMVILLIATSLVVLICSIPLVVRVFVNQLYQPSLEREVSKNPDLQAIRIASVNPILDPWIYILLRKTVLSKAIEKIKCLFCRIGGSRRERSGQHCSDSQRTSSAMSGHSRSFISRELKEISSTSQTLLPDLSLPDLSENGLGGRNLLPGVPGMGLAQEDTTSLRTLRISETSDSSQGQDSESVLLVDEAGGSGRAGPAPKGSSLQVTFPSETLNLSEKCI

Cytochrome P450 3A4 [2] = biological target: T1, Cytochrome P450 3A4 (Homo sapiens, UniProt P08684); assay: Inhibition of CYP3A4 (unknown origin) at 10 uM; type: ADME
T1 sequence (P08684 whole entry): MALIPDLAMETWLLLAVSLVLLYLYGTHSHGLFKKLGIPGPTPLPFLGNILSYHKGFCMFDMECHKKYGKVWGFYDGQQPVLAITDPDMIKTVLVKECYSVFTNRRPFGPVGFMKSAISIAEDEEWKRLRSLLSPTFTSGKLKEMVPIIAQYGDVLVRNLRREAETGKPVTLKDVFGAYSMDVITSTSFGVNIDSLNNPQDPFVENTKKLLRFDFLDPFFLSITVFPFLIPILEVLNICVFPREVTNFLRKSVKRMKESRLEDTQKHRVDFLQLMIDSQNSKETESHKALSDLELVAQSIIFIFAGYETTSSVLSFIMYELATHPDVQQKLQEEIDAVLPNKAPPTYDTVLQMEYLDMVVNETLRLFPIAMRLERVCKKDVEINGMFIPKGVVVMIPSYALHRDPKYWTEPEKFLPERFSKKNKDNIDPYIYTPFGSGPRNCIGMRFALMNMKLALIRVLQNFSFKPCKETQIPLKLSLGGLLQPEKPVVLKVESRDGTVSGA
Summary of the method: (§1)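 Inhibition of CYP1A2, 2B6, 2C19, 2C8, 2C9, 2D6 and 3A4 tested in vitro at concentrations up to 10 µM.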

[3] = Oral bioavailability in rat at 5 mg/kg; type: ADME, organism-based; conditions: in vivo
[4] = Oral bioavailability in dog at 5 mg/kg; type: ADME, organism-based, Canis lupus familiaris; conditions: in vivo
[5] = biological target: L-type calcium channel dihydropyridine binding site (Homo sapiens, UniProt O60840+Q01668+Q13698+Q13936); assay: Inhibition of L-type calcium channel dihydropyridine binding site (unknown origin) at 10 uM; type: protein assay
Summary of the method: (§2)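 Off-target selectivity panel covering 13 receptors, four ion channels, one transporter and one enzyme, plus prostanoid DP1, FP, IP and TP receptors and COX-1/2. Test concentration 10 µM.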

[6] = biological target: Voltage-gated inwardly rectifying potassium channel KCNH2 (Homo sapiens, UniProt Q12809); assay: Inhibition of human ERG up to 100 uM by [H3]-astemizole binding assay
Summary of the method: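 hERG activity measured as displacement of [3H]-astemizole binding, compound tested up to 100 µM.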

[7] = Half life in rat at 5 mg/kg, po; type: ADME, organism-based; conditions: in vivo
Summary of the method: (§3)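 Rat and dog given single iv dose of 1 mg/kg and oral dose of 5 mg/kg. Oral AUC, Cmax and half-life and iv clearance were derived from plasma levels.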

Cytochrome P450 1A2 [8] = biological target: T2, Cytochrome P450 1A2 (Homo sapiens, UniProt P05177); assay: Inhibition of CYP1A2 (unknown origin); type: ADME; summary of the method: as §1
T2 sequence (P05177 whole entry): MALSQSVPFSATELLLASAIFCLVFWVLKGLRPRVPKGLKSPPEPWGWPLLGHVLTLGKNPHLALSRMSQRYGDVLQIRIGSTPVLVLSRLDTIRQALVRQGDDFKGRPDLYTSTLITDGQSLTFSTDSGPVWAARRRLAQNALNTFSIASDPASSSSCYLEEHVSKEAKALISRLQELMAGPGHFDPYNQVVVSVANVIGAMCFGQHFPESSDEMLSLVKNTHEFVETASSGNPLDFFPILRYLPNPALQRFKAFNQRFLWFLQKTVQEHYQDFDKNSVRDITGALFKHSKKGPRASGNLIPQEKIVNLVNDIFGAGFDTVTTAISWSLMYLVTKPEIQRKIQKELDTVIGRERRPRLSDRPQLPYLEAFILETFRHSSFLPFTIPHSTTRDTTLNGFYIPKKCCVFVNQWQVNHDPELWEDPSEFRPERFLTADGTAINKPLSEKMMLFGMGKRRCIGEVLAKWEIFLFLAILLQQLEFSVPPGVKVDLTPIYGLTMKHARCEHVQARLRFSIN

Cytochrome P450 2C9 [9] = biological target: T3, Cytochrome P450 2C9 (Homo sapiens, UniProt P11712); assay: Inhibition of CYP2C9 (unknown origin); type: ADME; summary of the method: as §1
T3 sequence (P11712 whole entry): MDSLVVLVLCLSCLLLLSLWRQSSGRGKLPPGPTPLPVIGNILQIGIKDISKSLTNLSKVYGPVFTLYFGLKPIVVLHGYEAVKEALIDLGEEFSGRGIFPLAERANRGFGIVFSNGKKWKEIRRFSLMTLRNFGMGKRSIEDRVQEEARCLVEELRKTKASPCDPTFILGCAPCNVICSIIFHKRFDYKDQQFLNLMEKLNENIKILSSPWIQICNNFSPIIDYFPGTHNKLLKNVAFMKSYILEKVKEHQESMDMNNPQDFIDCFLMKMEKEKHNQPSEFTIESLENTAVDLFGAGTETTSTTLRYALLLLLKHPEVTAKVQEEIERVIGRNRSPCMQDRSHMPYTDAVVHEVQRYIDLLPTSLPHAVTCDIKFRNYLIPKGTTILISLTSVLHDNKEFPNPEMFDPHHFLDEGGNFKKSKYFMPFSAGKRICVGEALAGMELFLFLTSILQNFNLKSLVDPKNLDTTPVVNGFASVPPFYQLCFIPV

[10] = biological target: Beta-1 adrenergic receptor (Homo sapiens) (UniProt P08588); assay: Inhibition of human adrenergic beta1 receptor at 10 uM; summary of the method: as §2
[11] = biological target: Adrenergic receptor alpha-2 (Rattus norvegicus) (UniProt P22086+P19328+P22909); assay: Inhibition of rat adrenergic alpha2 receptor at 10 uM; summary of the method: as §2
Cytochrome P450 3A4 [12] = biological target: T1, Cytochrome P450 3A4; assay: Inhibition of CYP3A4 (unknown origin); type: ADME; summary of the method: as §1
[13] = Cmax in dog at 5 mg/kg, po; type: ADME, organism-based, Canis lupus familiaris; parameters: dose 5 mg/kg, route oral; conditions: in vivo; summary of the method: as §3
Cytochrome P450 2C19 [14] = biological target: T4, Cytochrome P450 2C19 (Homo sapiens, UniProt P33261); assay: Inhibition of CYP2C19 (unknown origin) at 10 uM; type: ADME; summary of the method: as §1
T4 sequence (P33261 whole entry): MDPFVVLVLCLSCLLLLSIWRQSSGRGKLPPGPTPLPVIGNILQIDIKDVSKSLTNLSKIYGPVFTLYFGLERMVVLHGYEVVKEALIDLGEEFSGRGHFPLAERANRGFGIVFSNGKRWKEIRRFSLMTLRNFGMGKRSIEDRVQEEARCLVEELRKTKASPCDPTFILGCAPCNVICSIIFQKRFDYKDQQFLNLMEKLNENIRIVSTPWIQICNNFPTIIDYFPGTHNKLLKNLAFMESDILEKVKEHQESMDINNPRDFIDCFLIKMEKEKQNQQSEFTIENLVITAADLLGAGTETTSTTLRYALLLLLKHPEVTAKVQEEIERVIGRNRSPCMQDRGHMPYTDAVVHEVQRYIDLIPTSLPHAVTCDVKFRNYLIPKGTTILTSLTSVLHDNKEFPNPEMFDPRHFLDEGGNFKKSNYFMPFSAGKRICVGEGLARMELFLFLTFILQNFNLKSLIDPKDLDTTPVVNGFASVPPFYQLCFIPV

[15] = Clearance in rat at 1 mg/kg, iv; type: ADME, organism-based; conditions: in vivo; summary of the method: as §3
[16] = biological target: L-type calcium channel diltiazem binding site (Homo sapiens, UniProt O60840+Q01668+Q13698+Q13936); assay: Inhibition of L-type calcium channel diltiazem binding site (unknown origin) at 10 uM; type: protein assay; summary of the method: as §2
[17] = biological target: L-type calcium channel verapamil binding site (Homo sapiens, UniProt O60840+Q01668+Q13698+Q13936); assay: Inhibition of L-type calcium channel verapamil binding site (unknown origin) at 10 uM; type: protein assay; summary of the method: as §2
[18] = Clearance in dog at 1 mg/kg, iv; type: ADME, organism-based, Canis lupus familiaris; conditions: in vivo; summary of the method: as §3
[19] = biological target: Sodium-dependent noradrenaline transporter (Homo sapiens) (UniProt P23975); assay: Inhibition of human norepinephrine transporter at 10 uM
[20] = biological target: Prostaglandin D2 receptor (Homo sapiens) (UniProt Q13258); assay: Inhibition of prostaglandin DP1 receptor (unknown origin) at 10 uM; summary of the method: as §2
Prostaglandin D2 receptor (Homo sapiens), sequence (Q13258 whole entry): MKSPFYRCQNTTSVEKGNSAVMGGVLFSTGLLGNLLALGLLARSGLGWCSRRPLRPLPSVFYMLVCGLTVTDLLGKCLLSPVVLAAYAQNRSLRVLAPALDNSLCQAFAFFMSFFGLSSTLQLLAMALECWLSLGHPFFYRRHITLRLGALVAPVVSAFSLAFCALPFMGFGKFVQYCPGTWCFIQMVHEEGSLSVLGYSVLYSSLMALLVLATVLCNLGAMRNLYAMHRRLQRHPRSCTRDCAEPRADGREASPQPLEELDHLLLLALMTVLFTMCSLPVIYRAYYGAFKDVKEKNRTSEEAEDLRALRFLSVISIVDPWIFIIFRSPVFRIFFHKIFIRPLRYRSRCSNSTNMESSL

Cytochrome P450 1A2 [21] = biological target: T2, Cytochrome P450 1A2; assay: Inhibition of CYP1A2 (unknown origin) at 10 uM; type: ADME; summary of the method: as §1
Cytochrome P450 2B6 [22] = biological target: T5, Cytochrome P450 2B6 (Homo sapiens, UniProt P20813); assay: Inhibition of CYP2B6 (unknown origin) at 10 uM; type: ADME; summary of the method: as §1
T5 sequence (P20813 whole entry): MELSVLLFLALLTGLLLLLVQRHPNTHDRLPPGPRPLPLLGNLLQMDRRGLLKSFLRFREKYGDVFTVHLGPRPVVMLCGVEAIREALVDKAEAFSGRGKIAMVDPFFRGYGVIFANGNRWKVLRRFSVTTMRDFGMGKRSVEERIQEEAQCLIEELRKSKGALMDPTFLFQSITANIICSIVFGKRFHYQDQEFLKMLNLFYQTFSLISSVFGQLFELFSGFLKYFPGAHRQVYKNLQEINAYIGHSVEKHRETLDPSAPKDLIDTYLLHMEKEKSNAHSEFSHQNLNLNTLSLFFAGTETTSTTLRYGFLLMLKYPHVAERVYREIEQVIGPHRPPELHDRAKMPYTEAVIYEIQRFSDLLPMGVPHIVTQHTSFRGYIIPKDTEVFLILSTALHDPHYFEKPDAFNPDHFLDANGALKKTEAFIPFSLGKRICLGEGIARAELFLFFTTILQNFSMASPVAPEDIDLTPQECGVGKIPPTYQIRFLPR

[23] = biological target: Prostaglandin G/H synthase 1 (Homo sapiens) (UniProt P23219); assay: Inhibition of COX1 (unknown origin) at 10 uM; summary of the method: as §2
Cytochrome P450 2C19 [24] = biological target: T4, Cytochrome P450 2C19; assay: Inhibition of CYP2C19 (unknown origin); type: ADME; summary of the method: as §1
[25] = biological target: Prostaglandin F2-alpha receptor (Homo sapiens) (UniProt P43088); assay: Inhibition of prostaglandin FP receptor (unknown origin) at 10 uM; summary of the method: as §2
Cytochrome P450 2C8 [26] = biological target: T6, Cytochrome P450 2C8 (Homo sapiens, UniProt P10632); assay: Inhibition of CYP2C8 (unknown origin) at 10 uM; type: ADME; summary of the method: as §1
T6 sequence (P10632 whole entry): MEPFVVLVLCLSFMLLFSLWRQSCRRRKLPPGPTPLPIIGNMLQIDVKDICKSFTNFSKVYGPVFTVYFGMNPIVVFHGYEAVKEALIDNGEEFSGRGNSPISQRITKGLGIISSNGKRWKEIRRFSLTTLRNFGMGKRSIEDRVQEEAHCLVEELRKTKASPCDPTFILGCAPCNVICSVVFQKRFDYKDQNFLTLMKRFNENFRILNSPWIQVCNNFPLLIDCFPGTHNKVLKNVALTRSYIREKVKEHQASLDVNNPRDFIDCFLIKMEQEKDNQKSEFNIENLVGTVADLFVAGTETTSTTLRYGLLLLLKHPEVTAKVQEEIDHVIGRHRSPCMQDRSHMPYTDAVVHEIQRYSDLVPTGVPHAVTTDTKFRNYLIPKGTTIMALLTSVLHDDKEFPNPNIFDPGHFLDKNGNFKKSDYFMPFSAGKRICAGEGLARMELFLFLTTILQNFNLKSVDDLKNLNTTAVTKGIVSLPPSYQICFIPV

[27] = AUC in dog at 5 mg/kg, po; type: ADME, organism-based, Canis lupus familiaris; conditions: in vivo; summary of the method: as §3
Cytochrome P450 2C8 [28] = biological target: T6, Cytochrome P450 2C8; assay: Inhibition of CYP2C8 (unknown origin); type: ADME; summary of the method: as §1
[29] = biological target: Muscarinic acetylcholine receptor M2 (Homo sapiens) (UniProt P08172); assay: Inhibition of human muscarinic M2 receptor at 10 uM; summary of the method: as §2
[30] = Cmax in rat at 5 mg/kg, po; type: ADME, organism-based; parameters: dose 5 mg/kg, route oral; conditions: in vivo; summary of the method: as §3
[31] = biological target: Prostacyclin receptor (Homo sapiens) (UniProt P43119); assay: Inhibition of prostaglandin IP receptor (unknown origin) at 10 uM; summary of the method: as §2
Rattus norvegicus [32] = assay: Antiinflammatory activity in rat adjuvant induced arthritis model assessed as suppression of Mycobacterium tuberculosis H37 RA induced paw swelling at 30 mg/kg measured from day 11 to 15 relative to vehicle control; type: functional, organism-based
Summary of the method: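 Rat adjuvant-induced arthritis: paw widths measured, then 0.25 mg adjuvant (Mycobacterium tuberculosis H37 RA) in 100 µl mineral oil given intradermally at tail base (day 0). On day 11, width of both paws was re-measured as percent change from day 0, and rats were randomized on this and body weight before dosing. Rats were euthanized day 15 without further dosing and paw width measured.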

[33] = biological target: Acetylcholinesterase (Homo sapiens) (UniProt P22303); assay: Inhibition of human acetylcholinesterase at 10 uM
[34] = biological target: Prostaglandin G/H synthase 2 (Homo sapiens) (UniProt P35354); assay: Inhibition of COX2 (unknown origin) at 10 uM; summary of the method: as §2
[35] = biological target: Muscarinic acetylcholine receptor M3 (Homo sapiens) (UniProt P20309); assay: Inhibition of human muscarinic M3 receptor at 10 uM; summary of the method: as §2
Muscarinic acetylcholine receptor M3 (Homo sapiens), sequence (P20309 whole entry, looked up): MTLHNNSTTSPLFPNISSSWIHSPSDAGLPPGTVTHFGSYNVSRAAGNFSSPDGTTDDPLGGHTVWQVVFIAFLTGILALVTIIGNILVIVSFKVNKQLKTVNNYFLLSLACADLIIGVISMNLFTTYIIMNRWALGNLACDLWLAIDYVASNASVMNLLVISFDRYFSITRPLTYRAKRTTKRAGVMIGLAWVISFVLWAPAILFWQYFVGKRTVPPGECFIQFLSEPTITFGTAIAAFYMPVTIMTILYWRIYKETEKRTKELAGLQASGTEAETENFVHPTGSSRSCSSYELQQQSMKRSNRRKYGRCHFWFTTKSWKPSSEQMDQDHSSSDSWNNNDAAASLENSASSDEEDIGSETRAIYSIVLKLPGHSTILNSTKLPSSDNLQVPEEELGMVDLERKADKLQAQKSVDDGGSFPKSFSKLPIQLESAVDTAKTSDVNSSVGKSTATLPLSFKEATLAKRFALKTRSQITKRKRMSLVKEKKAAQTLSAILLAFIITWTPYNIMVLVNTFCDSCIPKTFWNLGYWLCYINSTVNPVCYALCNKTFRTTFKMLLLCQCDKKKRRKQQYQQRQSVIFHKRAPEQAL

[36] = biological target: Mu-type opioid receptor (Homo sapiens) (UniProt P35372); assay: Inhibition of human Mu-type opioid receptor 10 uM; summary of the method: as §2
[37] = Half life in dog at 5 mg/kg, po; type: ADME, organism-based, Canis lupus familiaris; conditions: in vivo; summary of the method: as §3
[38] = biological target: Adrenergic receptor alpha-1 (Rattus norvegicus) (UniProt P15823+P23944+P43140); assay: Inhibition of rat adrenergic alpha1 receptor at 10 uM; summary of the method: as §2
[39] = biological target: Thromboxane A2 receptor (Homo sapiens) (UniProt P21731); assay: Inhibition of prostaglandin TP receptor (unknown origin) at 10 uM; summary of the method: as §2
[40] = biological target: Beta-2 adrenergic receptor (Homo sapiens) (UniProt P07550); assay: Inhibition of human adrenergic beta2 receptor at 10 uM; summary of the method: as §2
[41] = Volume of distribution at steady state in dog at 1 mg/kg, iv or 5 mg/kg, po; type: ADME, organism-based, Canis lupus familiaris; conditions: in vivo, read-out: Vdss
[42] = AUC in rat at 5 mg/kg, po; type: ADME, organism-based; conditions: in vivo; summary of the method: as §3
[43] = biological target: D(2) dopamine receptor (Homo sapiens) (UniProt P14416); assay: Inhibition of human dopamine D2 short receptor at 10 uM; summary of the method: as §2
[44] = biological target: Histamine H1 receptor (Homo sapiens) (UniProt P35367); assay: Inhibition of human histamine H1 receptor at 10 uM; summary of the method: as §2
Cytochrome P450 2B6 [45] = biological target: T5, Cytochrome P450 2B6; assay: Inhibition of CYP2B6 (unknown origin); type: ADME; summary of the method: as §1
Rattus norvegicus [46] = assay: Antiinflammatory activity in orally dosed rat MIA model assessed as inhibition of differential weight bearing measured 30 mins post dose by incapacitance test; type: functional, organism-based
Summary of the method: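 MIA 0.3 mg in 50 µL saline injected into right knee and saline into left knee of rats on day 0. Day 12: randomized, single oral dose in 10% acacia in water plus 0.05% antifoam at 0.3–10 mg/kg, with diclofenac 5 mg/kg. Hind-limb weight distribution measured by incapacitance tester 30 min post dose. n = 5/group, Dunnett's test versus vehicle.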

[47] = Aqueous solubility of compound at pH 6 at 2 mM after 20 hrs by HPLC; type: physicochemical; conditions: aqueous medium
Summary of the method: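 Samples in DMSO dried 12 h, then redissolved at pH 6 at a 2 mM target concentration. Stirred 20 h, filtered through 0.7 µm GF filter. Filtrate concentration measured by HPLC against a DMSO standard curve.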

Cytochrome P450 2D6 [48] = biological target: T7, Cytochrome P450 2D6 (Homo sapiens, UniProt P10635); assay: Inhibition of CYP2D6 (unknown origin); type: ADME; summary of the method: as §1
T7 sequence (P10635 whole entry): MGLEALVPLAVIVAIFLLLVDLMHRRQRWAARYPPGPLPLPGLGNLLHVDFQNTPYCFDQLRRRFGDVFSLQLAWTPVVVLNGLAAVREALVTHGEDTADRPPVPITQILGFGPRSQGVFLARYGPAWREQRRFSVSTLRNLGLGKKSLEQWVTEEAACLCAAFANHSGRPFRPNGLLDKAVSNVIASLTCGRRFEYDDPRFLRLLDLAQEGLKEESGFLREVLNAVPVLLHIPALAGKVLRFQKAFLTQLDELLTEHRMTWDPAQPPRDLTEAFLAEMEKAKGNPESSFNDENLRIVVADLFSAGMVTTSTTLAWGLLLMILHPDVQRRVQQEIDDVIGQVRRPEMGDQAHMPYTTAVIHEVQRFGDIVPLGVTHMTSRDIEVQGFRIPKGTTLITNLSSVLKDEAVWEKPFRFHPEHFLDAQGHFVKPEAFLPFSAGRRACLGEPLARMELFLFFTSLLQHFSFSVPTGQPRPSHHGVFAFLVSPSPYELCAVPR

[49] = Volume of distribution at steady state in rat at 1 mg/kg, iv or 5 mg/kg, po; type: ADME, organism-based; conditions: in vivo, read-out: Vdss
Cytochrome P450 2C9 [50] = biological target: T3, Cytochrome P450 2C9; assay: Inhibition of CYP2C9 (unknown origin) at 10 uM; type: ADME; summary of the method: as §1
Cytochrome P450 2D6 [51] = biological target: T7, Cytochrome P450 2D6; assay: Inhibition of CYP2D6 (unknown origin) at 10 uM; type: ADME; summary of the method: as §1
[52] = biological target: D(1A) dopamine receptor (Homo sapiens) (UniProt P21728); assay: Inhibition of human dopamine D1 receptor at 10 uM; summary of the method: as §2

## Cc1ccc(N2CCC(CO)C2)nc1C(=O)Nc1c(C)cc(C(=O)O)cc1C (stereo not drawn)
[1]
  IC50: 84 nM

## Cc1ccc(N2CCC(C)(O)CC2)nc1C(=O)Nc1c(C)ccc(C(=O)O)c1C
[1]
  IC50: 87.9 nM

## Cc1ccc(N2CCC(O)CC2)nc1C(=O)Nc1c(C)cc(C(=O)O)cc1C
Cytochrome P450 3A4 [2]
  inhibition (INH): Not Active
[3]
  bioavailability: 34%
[4]
  bioavailability: 75%
[5]
  inhibition at 10 µM: -39%
[6]
  inhibition (INH): Not Active
[7]
  half-life: 306 min
Cytochrome P450 1A2 [8]
  IC50: > 10 µM
Cytochrome P450 2C9 [9]
  IC50: > 10 µM
[10]
  inhibition: 3%
[11]
  inhibition: -4%
Cytochrome P450 3A4 [12]
  IC50: > 10 µM
[13]
  Cmax: 1870 ng/mL
Cytochrome P450 2C19 [14]
  inhibition (INH): Not Active
[15]
  clearance: 3 mL/min/kg
[16]
  inhibition at 10 µM: -23%
[17]
  inhibition at 10 µM: 1%
[18]
  clearance: 10 mL/min/kg
[19]
  inhibition: 7%
[20]
  inhibition: inactive
Cytochrome P450 1A2 [21]
  inhibition (INH): Not Active
Cytochrome P450 2B6 [22]
  inhibition (INH): Not Active
[23]
  inhibition: inactive
Cytochrome P450 2C19 [24]
  IC50: > 10 µM
[25]
  inhibition: inactive
Cytochrome P450 2C8 [26]
  inhibition (INH): Not Active
[27]
  AUC: 6320 ng·h/mL
Cytochrome P450 2C8 [28]
  IC50: > 10 µM
[29]
  inhibition: 6%
[30]
  Cmax: 3100 ng/mL
[31]
  inhibition: inactive
Rattus norvegicus [32]
  Activity: Active
[33]
  inhibition: 7%
[34]
  inhibition: inactive
[35]
  inhibition: 0%
[36]
  inhibition: -8%
[37]
  half-life: 306 min
[38]
  inhibition: -8%
[39]
  inhibition: inactive
[40]
  inhibition: -2%
[41]
  Vd: 1.73 L/kg
[42]
  AUC: 9670 ng·h/mL
[43]
  inhibition: 5%
[44]
  inhibition: -3%
Cytochrome P450 2B6 [45]
  IC50: > 10 µM
Rattus norvegicus [46]
  Activity: Dose-dependent effect
[47]
  solubility at 20 h, 2000 µM: 762 µg/mL (≈ 1990 µM)
Cytochrome P450 2D6 [48]
  IC50: > 10 µM
[49]
  Vd: 0.34 L/kg
Cytochrome P450 2C9 [50]
  inhibition (INH): Not Active
Cytochrome P450 2D6 [51]
  inhibition (INH): Not Active
[52]
  inhibition: 14%
